Data set [1] concerns PANC-1. The experiment in a line: Cytotoxicity against human PANC1 cells grown in nutrient-deprived medium after 24 hrs by WST8 assay. In kind it is functional. A digest of the protocol:
(§1)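 Cells seeded at 2 × 10^4/well and grown 24 h in fresh DMEM or RPMI-1640 at 37 °C, 5% CO2. After a PBS wash, the medium was replaced with serially diluted samples in DMEM (nutrient-rich) or NDM. After 24 h, DMEM with 10% WST-8 solution was added. A450 was read after 3 h. Viability (%) was taken from the mean of three wells, blank-corrected against the control. PC50 is 50% kill in NDM without toxicity in DMEM.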

Data set [2] deals with PANC-1. The experiment in a line: Induction of morphological changes in human PANC1 cells assessed as plasma membrane rupture at 25 uM after 24 hrs by inverted-phase contrast microscopic analysis. In kind it is functional, cell-based. An outline of the steps: (§2)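 Cells (1 × 10^6) were seeded in 60 mm dishes and attached over 24 h in a humidified CO2 incubator. They were washed twice with PBS and treated at 25 μM in DMEM or NDM, alongside controls. After 24 h, cells were viewed by phase-contrast on an inverted microscope with a 40× objective and photographed.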

The test system of data set [3] is PANC-1. The experiment in a line: Induction of morphological changes in human PANC1 cells assessed as rounding of cells at 25 uM after 24 hrs by inverted-phase contrast microscopic analysis. In kind it is functional, cell-based. An outline of the steps:
as §2

The subject of data set [4] is MIA PaCa-2. The experiment in a line: Cytotoxicity against human MIAPaCa2 cells grown in nutrient-deprived medium after 24 hrs by WST8 assay. In kind it is functional. A digest of the protocol: as §1
A further data set concerns KLM1. The experiment in a line: (§3) Cytotoxicity against human KLM1 cells grown in nutrient-deprived medium after 24 hrs by WST8 assay. Format: functional. An outline of the steps:
as §1

Data set [5] can be described thus: as §3. In kind it is functional. An outline of the steps:
as §1

Data set [6] in a line: Cytotoxicity against human KLM1 cells grown in nutrient-rich medium after 24 hrs by WST8 assay. In kind it is cell-based. The settings on record: klm1, 24 h. An outline of the steps:
as §1

Data set [7] concerns PSN1. The data set is described as follows: Cytotoxicity against human PSN1 cells grown in nutrient-rich medium after 24 hrs by WST8 assay. In kind it is cell-based. Conditions: psn1, 24 h. A digest of the protocol: as §1
The test system of data set [8] is PANC-1. The experiment in a line: Induction of morphological changes in human PANC1 cells assessed as loss of cellular content at 25 uM after 24 hrs by inverted-phase contrast microscopic analysis. In kind it is functional, cell-based. An outline of the steps:
as §2

Data set [9] relates to PANC-1. The experiment in a line: Cytotoxicity against human PANC1 cells grown in nutrient-rich medium after 24 hrs by WST8 assay. In kind it is cell-based. The settings on record: panc-1, 24 h. A digest of the protocol: as §1
In data set [10] the test system is PSN1. The experiment in a line: Cytotoxicity against human PSN1 cells grown in nutrient-deprived medium after 24 hrs by WST8 assay. Format: functional. An outline of the steps:
as §1

The subject of data set [11] is MIA PaCa-2. The data set is described as follows: Cytotoxicity against human MIAPaCa2 cells grown in nutrient-rich medium after 24 hrs by WST8 assay. In kind it is cell-based. The settings on record: mia paca-2, 24 h. An outline of the steps: as §1

Calls of active or inactive are those of the source. The calls are words filed in the database; no cut-off is given here.

The values below come from ChEMBL document CHEMBL2062391, “Antiausterity agents from Uvaria dac and their preferential cytotoxic activity against human pancreatic cancer cell lines in a nutrient-deprived condition” (J Nat Prod, 2012).

Regarding `O=C(OC[C@@]1(O)C(=O)C=C[C@H]2[C@@H]1[C@H]1C=C[C@@H]2C(=O)[C@]1(O)COC(=O)c1ccccc1)c1ccccc1`, the Activity entry in the data set with PANC-1 [1] is “Dose-dependent effect”; in the data set on MIA PaCa-2 [4], “Dose-dependent effect”; with KLM1, “Dose-dependent effect”; in [6], “Non-toxic”; in the data set with PSN1 [7], “Non-toxic”; in the data set with PANC-1 [9] it was “Non-toxic”. Further, the Activity entry in the data set on PSN1 [10] is “Dose-dependent effect”; in the data set with MIA PaCa-2 [11], “Non-toxic”. Besides, the PC50 was 14.5 µM in the data set with PANC-1 [1], 17.5 µM with MIA PaCa-2 [4], 32.7 µM in data set [5] and 32.6 µM with PSN1 [10]. The result with PANC-1 [2], with PANC-1 [3] and in the data set with PANC-1 [8] was Active.
In the case of `COc1ccccc1COC(=O)c1ccccc1`, the PC50 is 137 µM in the data set on PANC-1 [1], 131 µM with MIA PaCa-2 [4], over 200 µM in data set [5] and 185 µM in the data set with PSN1 [10]. Moreover, the Activity entry (in data set [6]; in the data set on PSN1 [7]; with PANC-1 [9]; with MIA PaCa-2 [11]) was “Non-toxic” throughout.
For `COc1cc(C[C@H]2C(=O)OC[C@@H]2Cc2ccc(OC)c(OC)c2)ccc1O` [ARCTIGENIN], the PC50 amounted to 1.7 µM in the data set on PANC-1 [1], 0.67 µM in the data set with MIA PaCa-2 [4], 1.5 µM in data set [5] and 1.9 µM in the data set on PSN1 [10]. Besides, the Activity entry (in [6]; in the data set with PSN1 [7]; with PANC-1 [9]; in the data set with MIA PaCa-2 [11]) was “Non-toxic” each time.
Turning to `Nc1ccn([C@@H]2O[C@H](CO)[C@@H](O)C2(F)F)c(=O)n1` [GEMCITABINE], the PC50 (in the data set with PANC-1 [1]; in the data set on MIA PaCa-2 [4]; in data set [5]; in the data set on PSN1 [10]) was over 200 µM in each case. Besides, the Activity entry (in data set [6]; in the data set with PSN1 [7]; in the data set on PANC-1 [9]; in the data set with MIA PaCa-2 [11]) was “Non-toxic” throughout.
With `C/C(=C\COC(=O)c1ccccc1)COC(=O)c1ccccc1` [UVARIDACANE A], the PC50 in the data set on PANC-1 [1] was determined as 72.3 µM; with MIA PaCa-2 [4] it was 56.3 µM; in data set [5], 122 µM; in the data set on PSN1 [10] it was 96.5 µM. Moreover, the Activity result (in data set [6]; in the data set on PSN1 [7]; with PANC-1 [9]; in the data set with MIA PaCa-2 [11]) was “Non-toxic” throughout.
Regarding `C/C(=C\COC(=O)/C=C/c1ccccc1)COC(=O)c1ccccc1` [UVARIDACANE B], the PC50 is 134 µM with PANC-1 [1], 57.8 µM in the data set on MIA PaCa-2 [4], over 200 µM in data set [5] and 143 µM with PSN1 [10]. Further, the Activity entry (in [6]; in the data set with PSN1 [7]; in the data set with PANC-1 [9]; in the data set on MIA PaCa-2 [11]) was “Non-toxic” in each case.
For the compound `CC(=O)O[C@H]1C(COC(=O)c2ccccc2)=C[C@@H](O)[C@@H](O)[C@H]1OC(=O)c1ccccc1` [UVARIDACOL A], the PC50 in the data set on PANC-1 [1] is 102 µM; with MIA PaCa-2 [4], 192 µM; in data set [5], 83 µM; in the data set with PSN1 [10], 173 µM. Moreover, the Activity entry (in data set [6]; in the data set with PSN1 [7]; in the data set on PANC-1 [9]; in the data set on MIA PaCa-2 [11]) was “Non-toxic” throughout.
For the compound `CO[C@@H]1C=C(COC(=O)c2ccccc2)[C@H](OC(C)=O)[C@H](OC(=O)c2ccccc2)[C@@H]1O` [UVARIDACOL B], the PC50 in the data set on PANC-1 [1] is 69.8 µM; in the data set on MIA PaCa-2 [4], 147 µM; in data set [5], over 200 µM; in the data set with PSN1 [10] it was 158 µM. The Activity result (in data set [6]; with PSN1 [7]; with PANC-1 [9]; in the data set with MIA PaCa-2 [11]) was “Non-toxic” in each case.
Take `O=C(OCC1=C[C@H](O)[C@H](O)[C@@H](OC(=O)c2ccccc2)[C@@H]1O)c1ccccc1` [UVARIDACOL C]: the PC50 came to 72.9 µM in the data set on PANC-1 [1], 115 µM in the data set on MIA PaCa-2 [4] and 152 µM in the data set with PSN1 [10]. Further, the Activity result (in data set [6]; with PSN1 [7]; with PANC-1 [9]; in the data set with MIA PaCa-2 [11]) was “Non-toxic” in each case.
Take `CC(=O)O[C@@H]1C(COC(=O)c2ccccc2)=C[C@H]2O[C@H]2[C@H]1OC(=O)c1ccccc1` [UVARIDAPOXIDE A]: the PC50 worked out at 112 µM in the data set on PANC-1 [1], 100 µM with MIA PaCa-2 [4], 159 µM in [5] and 80.1 µM in the data set on PSN1 [10]. The Activity result (in data set [6]; in the data set with PSN1 [7]; with PANC-1 [9]; in the data set with MIA PaCa-2 [11]) was “Non-toxic” each time.
